Measurements as given in ChEMBL document CHEMBL1146451, “Spirostanol and furostanol glycosides from the fresh tubers of Polianthes tuberosa” (J Nat Prod, 2004).
≈ marks a conversion by molar mass, not a printed value.

System: HeLa
Assay: Cytotoxicity against human HeLa cells after 72 hrs by MTT assay
Format: functional, cell-based
How it was run: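 HeLa cells seeded at 2 × 10^4 cells/mL in RPMI 1640, preincubated 12 h at 37 °C in 5% CO2/air. Samples added in DMSO to final 25, 20, 15, 10, 5, 2.5, 1.25, 0.80 µg/mL; DMSO alone in control wells.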

Compound | IC50
C[C@H](CC[C@@]1(O)O[C@H]2C[C@H]3[C@@H]4CC[C@H]5C[C@@H](O[C@@H]6O[C@H](CO)[C@H](O[C@@H]7O[C@H](CO)[C@@H](O)[C@H](O[C@@H]8OC[C@@H](O)[C@H](O)[C@H]8O)[C@H]7O[C@@H]7O[C@H](CO)[C@@H](O)[C@H](O)[C@H]7O)[C@H](O)[C@H]6O)CC[C@]5(C)[C@H]4CC[C@]3(C)[C@H]2[C@@H]1C)CO[C@@H]1O[C@H](CO)[C@@H](O)[C@H](O)[C@H]1O | 18.8 µg/mL (≈ 15.5 µM)
C[C@H](CC[C@@]1(O)O[C@H]2C[C@H]3[C@@H]4CC[C@H]5C[C@@H](O[C@@H]6O[C@H](CO)[C@H](O[C@@H]7O[C@H](CO)[C@@H](O)[C@H](O[C@@H]8OC[C@@H](O)[C@H](O)[C@H]8O)[C@H]7O[C@@H]7O[C@H](CO)[C@@H](O)[C@H](O[C@@H]8OC[C@@H](O)[C@H](O)[C@H]8O)[C@H]7O)[C@H](O)[C@H]6O)CC[C@]5(C)[C@H]4CC(=O)[C@]3(C)[C@H]2[C@@H]1C)CO[C@@H]1O[C@H](CO)[C@@H](O)[C@H](O)[C@H]1O [POLIANTHOSIDE E] | 5.21 µg/mL (≈ 3.83 µM)
C[C@@H]1CC[C@@]2(OC1)O[C@H]1C[C@H]3[C@@H]4CC[C@H]5C[C@@H](O[C@@H]6O[C@H](CO)[C@H](O[C@@H]7O[C@H](CO)[C@@H](O)[C@H](O[C@@H]8OC[C@@H](O)[C@H](O)[C@H]8O)[C@H]7O[C@@H]7O[C@H](CO)[C@@H](O)[C@H](O[C@@H]8OC[C@@H](O)[C@H](O)[C@H]8O)[C@H]7O)[C@H](O)[C@H]6O)CC[C@]5(C)[C@H]4CC[C@]3(C)[C@H]1[C@@H]2C | 7.2 µg/mL (≈ 6.17 µM)
C[C@@H]1CC[C@@]2(OC1)O[C@H]1C[C@H]3[C@@H]4CC[C@H]5C[C@@H](O[C@@H]6O[C@H](CO)[C@H](O[C@@H]7O[C@H](CO)[C@@H](O)[C@H](O[C@@H]8O[C@H](CO)[C@@H](O)[C@H](O)[C@H]8O)[C@H]7O[C@@H]7O[C@H](CO)[C@@H](O)[C@H](O[C@@H]8OC[C@@H](O)[C@H](O)[C@H]8O)[C@H]7O)[C@H](O)[C@H]6O)CC[C@]5(C)[C@H]4CC[C@]3(C)[C@H]1[C@@H]2C [POLIANTHOSIDE B] | > 20 µg/mL
C[C@H](CC[C@@]1(O)O[C@H]2C[C@H]3[C@@H]4CC[C@H]5C[C@@H](O[C@@H]6O[C@H](CO)[C@H](O[C@@H]7O[C@H](CO)[C@@H](O)[C@H](O[C@@H]8OC[C@@H](O)[C@H](O)[C@H]8O)[C@H]7O[C@@H]7O[C@H](CO)[C@@H](O)[C@H](O[C@@H]8OC[C@@H](O)[C@H](O)[C@H]8O)[C@H]7O)[C@H](O)[C@H]6O)CC[C@]5(C)[C@H]4CC[C@]3(C)[C@H]2[C@@H]1C)CO[C@@H]1O[C@H](CO)[C@@H](O)[C@H](O)[C@H]1O [POLIANTHOSIDE F] | 20 µg/mL (≈ 14.8 µM)
C[C@@H]1CC[C@@]2(OC1)O[C@H]1C[C@H]3[C@@H]4CC[C@H]5C[C@@H](O[C@@H]6O[C@H](CO)[C@H](O[C@@H]7O[C@H](CO)[C@@H](O)[C@H](O[C@@H]8O[C@H](CO)[C@@H](O)[C@H](O)[C@H]8O)[C@H]7O[C@@H]7O[C@H](CO)[C@@H](O)[C@H](O[C@@H]8OC[C@@H](O)[C@H](O)[C@H]8O)[C@H]7O)[C@H](O)[C@H]6O)CC[C@]5(C)[C@H]4CC(=O)[C@]3(C)[C@H]1[C@@H]2C [AGAMENOSIDE F] | 5.1 µg/mL (≈ 4.21 µM)
C[C@@H]1CC[C@@]2(OC1)O[C@H]1C[C@H]3[C@@H]4CC[C@H]5C[C@@H](O[C@@H]6O[C@H](CO)[C@H](O[C@@H]7O[C@H](CO)[C@@H](O)[C@H](O[C@@H]8OC[C@@H](O)[C@H](O)[C@H]8O)[C@H]7O[C@@H]7O[C@H](CO)[C@@H](O)[C@H](O[C@@H]8OC[C@@H](O)[C@H](O)[C@H]8O)[C@H]7O)[C@H](O)[C@H]6O)CC[C@]5(C)[C@H]4CC(=O)[C@]3(C)[C@H]1[C@@H]2C | 4.02 µg/mL (≈ 3.4 µM)
C[C@H](CC[C@@]1(O)O[C@H]2C[C@H]3[C@@H]4CC[C@H]5C[C@@H](O[C@@H]6O[C@H](CO)[C@H](O[C@@H]7O[C@H](CO)[C@@H](O)[C@H](O[C@@H]8O[C@H](CO)[C@@H](O)[C@H](O)[C@H]8O)[C@H]7O[C@@H]7O[C@H](CO)[C@@H](O)[C@H](O[C@@H]8OC[C@@H](O)[C@H](O)[C@H]8O)[C@H]7O)[C@H](O)[C@H]6O)CC[C@]5(C)[C@H]4CC[C@]3(C)[C@H]2[C@@H]1C)CO[C@@H]1O[C@H](CO)[C@@H](O)[C@H](O)[C@H]1O [POLIANTHOSIDE G] | 5.36 µg/mL (≈ 3.89 µM)
C[C@@H]1CC[C@@]2(OC1)O[C@H]1C[C@H]3[C@@H]4CC[C@H]5C[C@@H](O[C@@H]6O[C@H](CO)[C@H](O[C@@H]7O[C@H](CO)[C@@H](O)[C@H](O)[C@H]7O[C@@H]7O[C@H](CO)[C@@H](O)[C@H](O)[C@H]7O)[C@H](O)[C@H]6O)CC[C@]5(C)[C@H]4CC(=O)[C@]3(C)[C@H]1[C@@H]2C | 8.61 µg/mL (≈ 9.39 µM)
C[C@@H]1CC[C@@]2(OC1)O[C@H]1C[C@H]3[C@@H]4CC[C@H]5C[C@@H](O[C@@H]6O[C@H](CO)[C@H](O[C@@H]7O[C@H](CO)[C@@H](O)[C@H](O[C@@H]8O[C@H](CO)[C@@H](O)[C@H](O)[C@H]8O)[C@H]7O[C@@H]7O[C@H](CO)[C@@H](O)[C@H](O[C@@H]8O[C@H](CO)[C@@H](O)[C@H](O)[C@H]8O)[C@H]7O)[C@H](O)[C@H]6O)CC[C@]5(C)[C@H]4CC[C@]3(C)[C@H]1[C@@H]2C [POLIANTHOSIDE C] | > 20 µg/mL
C[C@H](CC[C@@]1(O)O[C@H]2C[C@H]3[C@@H]4CC[C@H]5C[C@@H](O[C@@H]6O[C@H](CO)[C@H](O[C@@H]7O[C@H](CO)[C@@H](O)[C@H](O[C@@H]8OC[C@@H](O)[C@H](O)[C@H]8O)[C@H]7O[C@@H]7O[C@H](CO)[C@@H](O)[C@H](O)[C@H]7O)[C@H](O)[C@H]6O)CC[C@]5(C)[C@H]4CC(=O)[C@]3(C)[C@H]2[C@@H]1C)CO[C@@H]1O[C@H](CO)[C@@H](O)[C@H](O)[C@H]1O [POLIANTHOSIDE D] | 7.86 µg/mL (≈ 6.39 µM)
C[C@@H]1CC[C@@]2(OC1)O[C@H]1C[C@H]3[C@@H]4CC[C@H]5C[C@@H](O[C@@H]6O[C@H](CO)[C@H](O[C@@H]7O[C@H](CO)[C@@H](O)[C@H](O[C@@H]8OC[C@@H](O)[C@H](O)[C@H]8O)[C@H]7O[C@@H]7O[C@H](CO)[C@@H](O)[C@H](O)[C@H]7O)[C@H](O)[C@H]6O)CC[C@]5(C)[C@H]4CC(=O)[C@]3(C)[C@H]1[C@@H]2C | 8.17 µg/mL (≈ 7.79 µM)
C[C@@H]1CC[C@@]2(OC1)O[C@H]1C[C@H]3[C@@H]4C[C@H](O)[C@H]5C[C@@H](O[C@@H]6O[C@H](CO)[C@H](O[C@@H]7O[C@H](CO)[C@@H](O)[C@H](O[C@@H]8OC[C@@H](O)[C@H](O)[C@H]8O)[C@H]7O[C@@H]7O[C@H](CO)[C@@H](O)[C@H](O[C@@H]8OC[C@@H](O)[C@H](O)[C@H]8O)[C@H]7O)[C@H](O)[C@H]6O)CC[C@]5(C)[C@H]4CC[C@]3(C)[C@H]1[C@@H]2C | 7.5 µg/mL (≈ 6.34 µM)
